According to ChEMBL document CHEMBL1142961, “Novel selective inhibitors of the zinc plasmodial aminopeptidase PfA-M1 as potential antimalarial agents” (J Med Chem, 2007):
Blank lines part the entries; values can stand above or below the compound they belong to.

Tests used:
[1] = biological target: T1, Aminopeptidase N (Plasmodium falciparum FcB1/Columbia) (UniProt O96935); assay: Inhibition of Plasmodium falciparum FcB1 M1 aminopeptidase at 10 uM
T1 sequence (whole entry): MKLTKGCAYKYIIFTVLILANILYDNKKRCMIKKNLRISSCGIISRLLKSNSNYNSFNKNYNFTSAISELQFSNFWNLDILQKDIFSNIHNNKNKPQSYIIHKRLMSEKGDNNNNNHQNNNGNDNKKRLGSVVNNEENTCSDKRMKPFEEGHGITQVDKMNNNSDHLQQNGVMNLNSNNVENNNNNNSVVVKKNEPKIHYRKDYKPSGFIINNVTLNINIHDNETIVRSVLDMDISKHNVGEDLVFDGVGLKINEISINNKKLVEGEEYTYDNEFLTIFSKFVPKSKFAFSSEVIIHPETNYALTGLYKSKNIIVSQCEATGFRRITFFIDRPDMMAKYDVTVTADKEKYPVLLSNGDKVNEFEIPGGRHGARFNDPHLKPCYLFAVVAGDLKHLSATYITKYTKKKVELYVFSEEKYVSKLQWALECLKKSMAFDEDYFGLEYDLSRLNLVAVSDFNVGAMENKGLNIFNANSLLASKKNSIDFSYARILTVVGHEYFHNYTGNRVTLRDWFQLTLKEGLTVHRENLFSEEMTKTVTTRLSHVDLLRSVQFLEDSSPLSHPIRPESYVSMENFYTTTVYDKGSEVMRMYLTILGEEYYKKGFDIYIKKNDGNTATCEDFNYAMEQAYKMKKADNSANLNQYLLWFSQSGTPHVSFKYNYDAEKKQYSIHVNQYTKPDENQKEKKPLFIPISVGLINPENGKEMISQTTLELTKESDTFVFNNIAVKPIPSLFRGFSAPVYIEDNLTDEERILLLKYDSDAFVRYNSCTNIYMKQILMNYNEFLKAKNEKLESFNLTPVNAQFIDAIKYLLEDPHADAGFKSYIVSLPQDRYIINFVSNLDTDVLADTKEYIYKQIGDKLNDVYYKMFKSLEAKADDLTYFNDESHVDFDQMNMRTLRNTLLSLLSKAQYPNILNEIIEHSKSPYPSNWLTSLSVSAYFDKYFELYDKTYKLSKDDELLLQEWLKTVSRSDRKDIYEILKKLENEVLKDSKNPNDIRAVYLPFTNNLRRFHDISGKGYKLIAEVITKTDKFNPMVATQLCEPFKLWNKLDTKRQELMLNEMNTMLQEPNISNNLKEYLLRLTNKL
How it was run: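 Native enzyme purified from P. falciparum FcB1, diluted 10-fold in 25 mM Tris-HCl pH 7.4. Preincubated with inhibitor for 10 min at room temperature, then Leu-pNA substrate added (0.3 mM stock, Km 0.099 mM). Kinetics followed at 405 nm at room temperature. Initial velocities normalized to a no-inhibitor control. Single-point screen at 10 µM; IC50 from velocity versus inhibitor concentration curves. Bestatin used as reference.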

[2] = biological target: T2, Aminopeptidase N (Sus scrofa) (UniProt P15145); assay: Inhibition of pig kidney microsomal APN at 10 uM
T2 sequence (whole entry): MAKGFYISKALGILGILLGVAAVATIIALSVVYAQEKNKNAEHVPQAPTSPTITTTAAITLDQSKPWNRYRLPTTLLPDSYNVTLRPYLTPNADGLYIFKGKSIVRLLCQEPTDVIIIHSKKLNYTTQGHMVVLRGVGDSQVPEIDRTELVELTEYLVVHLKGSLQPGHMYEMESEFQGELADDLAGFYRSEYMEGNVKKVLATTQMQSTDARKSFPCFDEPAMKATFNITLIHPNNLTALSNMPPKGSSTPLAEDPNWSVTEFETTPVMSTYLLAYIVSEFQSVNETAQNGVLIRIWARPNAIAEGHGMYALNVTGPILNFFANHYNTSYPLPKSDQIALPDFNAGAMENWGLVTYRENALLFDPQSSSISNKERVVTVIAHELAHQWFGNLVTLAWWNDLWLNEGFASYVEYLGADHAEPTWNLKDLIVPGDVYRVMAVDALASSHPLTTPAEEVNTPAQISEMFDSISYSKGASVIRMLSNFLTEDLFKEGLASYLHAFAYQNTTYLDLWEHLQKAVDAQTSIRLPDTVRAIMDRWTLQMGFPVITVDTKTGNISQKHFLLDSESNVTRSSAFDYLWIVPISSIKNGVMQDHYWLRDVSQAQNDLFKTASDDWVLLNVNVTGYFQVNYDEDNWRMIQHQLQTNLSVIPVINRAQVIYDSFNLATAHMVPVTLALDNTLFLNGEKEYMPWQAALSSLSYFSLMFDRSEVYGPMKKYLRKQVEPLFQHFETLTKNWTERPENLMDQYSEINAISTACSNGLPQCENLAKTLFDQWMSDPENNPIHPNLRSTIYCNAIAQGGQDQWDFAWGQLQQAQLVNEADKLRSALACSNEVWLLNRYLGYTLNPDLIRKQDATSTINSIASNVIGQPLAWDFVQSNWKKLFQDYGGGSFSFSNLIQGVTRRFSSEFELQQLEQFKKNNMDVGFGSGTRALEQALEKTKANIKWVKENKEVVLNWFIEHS
How it was run: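 Porcine kidney microsomal APN (ammonium sulfate suspension) diluted 600-fold in 25 mM Tris-HCl pH 7.4. Preincubated with inhibitor for 10 min at room temperature, then Leu-pNA added (0.3 mM stock). Hydrolysis followed at 405 nm at room temperature. Rates normalized to a no-inhibitor control. Single point at 10 µM; IC50 from concentration-velocity curves. Bestatin used as reference.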

SMILES: O=C(NO)C(Cc1cccc(Oc2ccccc2)c1)C(=O)NCc1ccc(F)cc1 (stereo not given)
inhibition [1]: 35%
inhibition [2]: 22%

SMILES: O=C(NO)C(Cc1cccc(Oc2ccccc2)c1)C(=O)N1CCN(c2ccccc2)CC1 (stereo not given)
inhibition [1]: 38%
inhibition [2]: 63%

SMILES: COc1cccc(CC(C(=O)NO)C(=O)NCc2cccc(Oc3ccccc3)c2)c1 (stereo not given)
inhibition [1]: 68%
inhibition [2]: 69%

SMILES: CC(C)CC(C(=O)NO)C(=O)N1CCC(n2c(=O)[nH]c3ccccc32)CC1 (stereo not given)
inhibition [1]: 15%
inhibition [2]: 54%

SMILES: CC(C)CC(C(=O)NO)C(=O)N1CCN(c2ccccc2)CC1 (stereo not given)
inhibition [1]: 38%
inhibition [2]: 103%

SMILES: O=C(CC(=O)N1CCC(n2c(=O)[nH]c3ccccc32)CC1)NO
inhibition [1]: 6%
inhibition [2]: 19%

SMILES: NC(C(=O)NO)C(=O)NCc1ccc(C(F)(F)F)cc1 (stereo not given)
inhibition [1]: 6%
inhibition [2]: 55%

SMILES: CC(C)CC(C(=O)NO)C(=O)NCCC(c1ccccc1)c1ccccc1 (stereo not given)
inhibition [1]: 76%
inhibition [2]: 102%

SMILES: O=C(NO)C(Cc1cccc(Oc2ccccc2)c1)C(=O)N1CCC2(CC1)C(=O)NCN2c1ccccc1 (stereo not given)
inhibition [1]: 65%
inhibition [2]: 70%

SMILES: NC(C(=O)NO)C(=O)NC1Cc2ccccc2C1 (stereo not given)
inhibition [1]: 20%
inhibition [2]: 36%

SMILES: O=C(NO)C(Cc1cccc(Oc2ccccc2)c1)C(=O)NCc1cccc(-c2ccccc2)c1 (stereo not given)
inhibition [1]: 41%
inhibition [2]: 81%

SMILES: CC(C)CC(C(=O)NO)C(=O)N1CCC2(CC1)C(=O)NCN2c1ccccc1 (stereo not given)
inhibition [1]: 7%
inhibition [2]: 26%

SMILES: NC(C(=O)NO)C(=O)N1CCc2ccccc2C1 (stereo not given)
inhibition [1]: 49%
inhibition [2]: 32%

SMILES: O=C(NO)C(Cc1ccccc1)C(=O)NCCC(c1ccccc1)c1ccccc1 (stereo not given)
inhibition [1]: 65%
inhibition [2]: 83%

SMILES: O=C(NO)C(Cc1cccc(Oc2ccccc2)c1)C(=O)NCCC(c1ccccc1)c1ccccc1 (stereo not given)
inhibition [1]: 50%
inhibition [2]: 59%

Next, values leading:

inhibition [1]: 75%
inhibition [2]: 56%
SMILES: O=C(NO)C(Cc1ccccc1)C(=O)N(CCc1ccccc1)Cc1ccccc1 (stereo not given)

inhibition [1]: -3%
inhibition [2]: 19%
SMILES: O=C(CC(=O)N[C@H]1CCN(Cc2ccccc2)C1)NO

inhibition [1]: -1%
inhibition [2]: 29%
SMILES: CN(Cc1ccccc1)C(=O)C(N)C(=O)NO (stereo not given)

inhibition [1]: 45%
inhibition [2]: 28%
SMILES: CC(C)CN(CCCCc1ccccc1)C(=O)C(Cc1ccccc1)C(=O)NO (stereo not given)

inhibition [1]: 58%
inhibition [2]: 86%
SMILES: CC(C)CC(C(=O)NO)C(=O)N[C@H]1CCN(Cc2ccccc2)C1 (stereo not given in full)

inhibition [1]: -4%
inhibition [2]: 11%
SMILES: CN(CCCCc1ccccc1)C(=O)CC(=O)NO

inhibition [1]: 35%
inhibition [2]: 62%
SMILES: NC(C(=O)NO)C(=O)NCc1cccc(-c2ccccc2)c1 (stereo not given)

inhibition [1]: 5%
inhibition [2]: 32%
SMILES: O=C(CC(=O)N(CCc1ccccc1)Cc1ccccc1)NO

inhibition [1]: 2%
inhibition [2]: 16%
SMILES: NC(C(=O)NO)C(=O)NCCNc1cccc2ccccc12 (stereo not given)

inhibition [1]: 8%
inhibition [2]: 23%
SMILES: O=C(CC(=O)N1CCN(Cc2ccccc2)CC1)NO

inhibition [1]: 2%
inhibition [2]: 20%
SMILES: CC(C)CC(C(=O)NO)C(=O)N(C)CCCCc1ccccc1 (stereo not given)

inhibition [1]: 18%
inhibition [2]: -5%
SMILES: NC(C(=O)NO)C(=O)N1CCN(Cc2ccccc2)CC1 (stereo not given)

inhibition [1]: 8%
inhibition [2]: 62%
SMILES: NC(C(=O)NO)C(=O)NCCC(c1ccccc1)c1ccccc1 (stereo not given)

inhibition [1]: 23%
inhibition [2]: 37%
SMILES: CC(C)CC(C(=O)NO)C(=O)N(C)Cc1ccccc1 (stereo not given)

inhibition [1]: 66%
inhibition [2]: 81%
SMILES: CC(C)CC(C(=O)NO)C(=O)NCCCN(C)c1ccccc1 (stereo not given)

inhibition [1]: 76%
inhibition [2]: 53%
SMILES: CN(CCCCc1ccccc1)C(=O)C(Cc1ccccc1)C(=O)NO (stereo not given)

inhibition [1]: 19%
inhibition [2]: 36%
SMILES: O=C(CC(=O)NCCCCc1ccccc1)NO

inhibition [1]: -3%
inhibition [2]: 19%
SMILES: O=C(CC(=O)N1CCc2ccccc2C1)NO

inhibition [1]: -7%
inhibition [2]: 22%
SMILES: NC(C(=O)NO)C(=O)NCCc1ccccn1 (stereo not given)

inhibition [1]: 64%
inhibition [2]: 8%
SMILES: NC(C(=O)NO)C(=O)NCCCc1ccccc1 (stereo not given)
